Most compounds without a hit are left out; they make up all but 4.2% or so of the library.
TMEM16A inh: TMEM16A chloride channel inhibitors, primary screen, cell-based, HTS | Anoctamin-1 (Mus musculus), Q8BHY3 | HEK293 TMEM16A/YFP iodide influx fluorescence, ionomycin | normalized B-score (activity score, 25-100; higher = stronger inhibition) at 10 µM | 310,000 compounds, 1.2% hits | AID 588511, 2011;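 active means ratio plate-corrected score three or more library SD toward inhibition, starting fluorescence score within five deviations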;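 further: score derived from kinetic fluorescence span divided by baseline fluorescence per well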
Target sequence (Q8BHY3 whole entry, looked up): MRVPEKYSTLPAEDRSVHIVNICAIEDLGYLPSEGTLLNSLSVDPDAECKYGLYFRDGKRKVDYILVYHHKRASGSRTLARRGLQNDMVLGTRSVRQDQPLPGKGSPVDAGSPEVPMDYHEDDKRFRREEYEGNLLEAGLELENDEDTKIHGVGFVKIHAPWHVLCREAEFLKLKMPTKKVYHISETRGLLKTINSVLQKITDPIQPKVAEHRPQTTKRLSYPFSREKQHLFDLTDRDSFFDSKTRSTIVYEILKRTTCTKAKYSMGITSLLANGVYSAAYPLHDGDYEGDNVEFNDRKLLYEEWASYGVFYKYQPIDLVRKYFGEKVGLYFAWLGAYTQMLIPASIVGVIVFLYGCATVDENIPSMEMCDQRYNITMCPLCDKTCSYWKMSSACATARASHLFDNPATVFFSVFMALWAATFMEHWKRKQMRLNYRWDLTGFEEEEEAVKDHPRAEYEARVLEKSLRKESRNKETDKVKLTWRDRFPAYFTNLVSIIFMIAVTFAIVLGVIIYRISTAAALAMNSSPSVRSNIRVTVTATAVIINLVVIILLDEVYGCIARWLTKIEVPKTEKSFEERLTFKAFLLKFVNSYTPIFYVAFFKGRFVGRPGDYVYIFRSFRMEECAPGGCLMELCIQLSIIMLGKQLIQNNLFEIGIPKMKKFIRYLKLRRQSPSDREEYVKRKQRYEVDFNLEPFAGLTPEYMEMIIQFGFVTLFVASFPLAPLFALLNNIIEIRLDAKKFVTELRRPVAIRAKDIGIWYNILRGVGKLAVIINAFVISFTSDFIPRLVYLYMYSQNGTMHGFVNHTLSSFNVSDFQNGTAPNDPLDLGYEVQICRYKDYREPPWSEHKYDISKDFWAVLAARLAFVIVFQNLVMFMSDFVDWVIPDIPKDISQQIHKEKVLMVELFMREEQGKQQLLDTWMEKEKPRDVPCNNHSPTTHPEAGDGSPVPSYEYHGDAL
CHOP inhibitor: inhibitors of CHOP promoter induction, primary screen, cell-based, unfolded protein response, luciferase reporter. inhibition, % at 10 µM. 220,000 compounds, 3.8% hits. CHO-K1 CHOP-promoter luciferase, tunicamycin-induced, 15-18 h;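 active means compounds that reduced the stress-induced luciferase reporter signal by more than about 70% of percent inhibition, limit read from the data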;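 further: 0% = tunicamycin plus vehicle and 100% = wells without tunicamycin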
UPR CHOP act: activators of apoptotic CHOP UPR arm, primary screen, cell-based, CHO-CHOP luciferase reporter, luminescence, uHTS. activation, % at 10 µM. 330,000 compounds, 0.34% hits. UPR activation; percent of tunicamycin response over DMSO baseline;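 active means at 10 µM dose, activation of 40% or more, normalized to positive control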;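 further: 100% = tunicamycin at 10 µg/mL and 0% = DMSO alone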
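Test system: CHO CHOP reporter cells. Input: 500 CHO-CHOP cells per well. Medium: F12 with 10% FBS. Technique: luciferase luminescence. Measure: percent activation relative to tunicamycin control. Dosing: 10 µM compound, 0.5% DMSO. Timing: 16-18 h cell attachment, then 6 h compound exposure, 37 °C.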
UPR XBP1 act: activators of adaptive XBP1 UPR arm, primary screen, cell-based, CHO-XBP1 luciferase reporter, luminescence, uHTS; activation, % at 20 µM; IRE1-XBP1 UPR activation; percent of tunicamycin response, DMSO as zero; 330,000 compounds, 0.33% hits;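 active means versus positive control, 20 µM dose yields 30% or more activation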;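 further: 100% = tunicamycin at 10 µg/mL and 0% = DMSO only wells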
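Assay system: CHO-XBP1 luciferase reporter cells; Schedule: 6 h treatment, 37 °C; Detection: glow luminescence from Steady-Glo reagent; Benchmarks: high control tunicamycin 10 µg/mL final, low control DMSO vehicle only.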
ANO1 activ: TMEM16A chloride channel activators or potentiators, primary screen, cell-based, HTS; Anoctamin-1 (Mus musculus), Q8BHY3; HEK293 TMEM16A/YFP-H148Q/I152L, iodide quench fluorescence; hits give low values; B-score at 10 µM; 340,000 compounds, 0.3% hits;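 active means fluorescence-ratio B-score plate-corrected deviation score at least 3 library SD below zero, with starting fluorescence score within 5 deviations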;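 further: channel opened by trigger with iodide after compound preincubation; score built on the fluorescence ratio of max minus min over baseline; more negative score means more quench and so TMEM16A activation or potentiation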
Lipid droplet: inhibitors of hepatocyte lipid droplet formation, primary screen, imaging, high-throughput imaging, BODIPY stain; AML12 mouse hepatocytes, oleate lipid droplets; inhibition, % at 6.5 µM; 240,000 compounds, 0.4% hits; AID 1656, 2009;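 active means lipid droplet intensity inhibited by at least 50%, with more than 500 cells counted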
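Material – mouse AML12 hepatocyte cell line, fixed after treatment · Compound dosing – one dose, 6.5 µM compound · Times – compound with oleate, overnight · Measured by – Image-based BODIPY and DAPI two-channel analysis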
Numbers without * were called inactive; i = inactive; . = no result given.

SMILES | TMEM16A inh | CHOP inhibitor | UPR CHOP act | UPR XBP1 act | ANO1 activ | Lipid droplet
Cc1ccc(NC(=O)COc2ccccc2CNC(C)(C)CC(C)(C)C)cc1 | i | 74* | 1 | 0 | i | 1
COc1cc2c(cc1OC)C(c1cc(Br)c(OC)c(OC)c1)CC(=O)N2 (centres undefined) | i | . | 2 | -4 | i | 8
CCOC(=O)C1(CC2CCCCO2)CCN(Cc2cc(F)ccc2-n2cccn2)CC1 (centres undefined) | i | 76* | -1 | 0 | i | -5
CCN(Cc1ccccc1)c1ccc(/C=N/N=C(N)N)cc1 | 100* | 77* | -2 | -2 | i | -2
O=c1cc(N2CCCCC2)c(-c2ccccc2)nn1Cc1ccc(F)cc1 | i | 81* | 2 | -8 | i | 4
Cc1ccc(-c2cc(-c3ccccc3)c(C#N)c(N)n2)o1 | i | 95* | 2 | -1 | i | 33
Cc1ccc(S(=O)(=O)N(C)CC(=O)N/N=C/c2ccc(C)o2)cc1 | i | -10 | -1 | -4 | i | -6
Cc1ccc2nc(Br)c3c(c2c1)OC(CBr)C3 (centres undefined) | i | . | 1 | -2 | i | -7
Cc1cccc(-c2csc(N)c2C(=O)OC(C)C)c1 | i | 74* | 0 | 3 | i | 12
CCN(CC)c1ccc(/C=N/OCC(=O)Nc2cccc(C)c2)cc1 | 25* | 17 | -1 | 0 | i | -41
CCCCNc1nc(N)nc(-c2cc(Cl)ccc2O)n1 | i | 77* | 2 | -5 | i | -14
Cc1cccc(Nc2c(F)c(F)c(F)c(F)c2C(=O)O)c1 | i | 13 | -1 | -1 | i | -13
CCOC(=O)C1(Cc2ccccc2)CCN(Cc2ccc(C)s2)CC1 | i | 90* | 1 | -3 | i | -6
COc1ccc(-c2noc(CCCC(=O)O)n2)cc1 | i | 84* | -7 | -5 | i | -6
Cc1ccc(NC(=O)CSCc2cc(=O)n3ccsc3n2)cc1 | i | . | 4 | -2 | i | 6
NC(=O)c1ccc(NC(=O)COC(=O)CCN=C2NS(=O)(=O)c3ccccc32)cc1 | . | . | -1 | 1 | i | .
COC(=O)c1ccc(NC(=O)CCOc2ccccc2)cc1 | i | -12 | 1 | -2 | i | -1
CC(C1CC1)N(Cc1ccccc1)C(=S)Nc1cccc(C(F)(F)F)c1 (centres undefined) | 100* | 75* | 3 | 3 | i | -14
Cc1nn(Cc2ccc(Cl)cc2Cl)c(Cl)c1/C=C/C(=O)OCC(=O)NCC(F)(F)F | i | 77* | -4 | -4 | i | -7
O=C(COC(=O)c1ccccc1Br)NCc1ccccc1 | i | -17 | 0 | 1 | i | 4
CC(C(=O)N1CCN(C(=O)c2ccco2)CC1)n1sc2ccccc2c1=O (centres undefined) | i | . | 1 | -2 | -45* | -24
O=c1c(C(c2ccccc2)c2c(O)sc3ccccc3c2=O)c(O)sc2ccccc12 | 100* | -3 | 0 | 3 | i | 2
CCOC(=O)C1=C(COC(=O)CNS(=O)(=O)c2ccc(NC(C)=O)cc2)NC(=O)NC1C (centres undefined) | . | . | . | . | i | .
COc1ccc(-c2cc(C(F)(F)F)c(C#N)c(SCC(=O)Nc3ccc(C)cc3)n2)cc1 | i | 37 | 1 | 6 | i | 5
CCOC(=O)/C(=C/C=C1\Sc2cc(C)c(C)cc2N1CC)C(C)=O | . | 94* | . | . | i | -6
SMILES | TMEM16A inh | CHOP inhibitor | UPR CHOP act | UPR XBP1 act | ANO1 activ | Lipid droplet
CSc1ccc(/C=N/N2CCN(Cc3ccccc3)CC2)cc1 | i | 12 | 1 | 2 | i | -13
CCc1ccc(-c2cc(C(=O)N/N=C/c3c[nH]c4ccccc34)[nH]n2)cc1 | i | 89* | 1 | 1 | i | 2
O=C(CSc1n[nH]c(=O)[nH]c1=O)Nc1ccc(Br)cc1Br | . | . | 0 | 2 | i | .
O=C(Nc1cccc(S(=O)(=O)N2CCCCCC2)c1)C1CCC1 | i | . | 0 | -2 | i | .
CCOC(=O)c1nnn(-c2nonc2-n2cccc2)c1CCl | i | -126 | 26 | 7 | i | .
COc1cc2cc3c(N)c(C(=O)Nc4sc(C)c(C)c4C#N)sc3nc2cc1OC | i | 81* | 0 | 4 | i | .
COC(=O)c1cccc(-n2nnnc2SCC(=O)Nc2nc3c(s2)CCCC3)c1 | i | 88* | -3 | -5 | . | -4
CCOC(=O)c1sc(NC(=O)c2cc(-c3ccccc3)nc3ccccc23)c(C#N)c1C | 100* | 62 | 3 | 4 | i | .
COc1ccccc1-c1nnc2sc(-c3cc4ccccc4o3)nn12 | 100* | . | 1 | 8 | i | .
CCNC(=S)N(Cc1ccc(OC)cc1)C1CC(=O)N(c2ccc(OCC)cc2)C1=O (centres undefined) | i | 73* | -2 | -3 | i | -51
Cc1cc(C(=O)OCC(=O)c2ccc(Br)s2)no1 | i | -27 | 0 | 0 | i | .
Cc1ccc(NC(=O)CSCC(=O)NCCc2ccccc2)c(C)c1 | . | . | 0 | -1 | i | .
COc1ccc(Cl)cc1NC(=O)CN(C)C(=O)c1ccc(N2CCCCCC2)c([N+](=O)[O-])c1 | i | . | 0 | -1 | i | .
CCN(Cc1ccncc1)C(=O)c1ccc(Br)o1 | i | . | -1 | -1 | i | -16
O=C(COc1ccc(-c2ccccc2)cc1)NNC(=O)Nc1ccc(F)cc1F | i | . | 2 | -2 | i | -29
N#CC(C#N)=Cc1cccn1-c1ccc(S(N)(=O)=O)cc1 | i | 2 | 1 | -3 | -6.1* | 36
Cc1ccc(-c2nnc(SCC(=O)N/N=C/c3ccc(C)s3)n2-c2ccc(C)cc2)cc1 | i | 75* | 1 | -2 | i | 4
Cc1cc(NC(=O)CCCN2C(=O)/C(=C/c3cccs3)SC2=S)no1 | i | 76* | -3 | 6 | i | -4
CC(=O)Nc1ccc(S(=O)(=O)N2CCN(c3cc(C)ccc3C)CC2)cc1 | i | 75* | -1 | -1 | i | 21
